# High-throughput results from PubChem.
# An excerpt weighted towards active compounds, which were near 4.1% of everything screened.
# KCC2 mod: modulators of human KCC2 chloride dependent transport. B-score of Tl+ flux slope (higher = more flux/activation; lower = inhibition) at 10 µM. AID 1456. KCC2 cells, thallium flux FluoZin-2 fluorescence. 190,000 tested, 2.2% active;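 active = thallium flux slope and its plate-corrected score both differing from the plate sample mean at a set confidence after two filtering rounds, in either direction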;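 also: slope of fluorescence scaled to starting intensity during 10 to 20 s after thallium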
# Target sequence (Q9H2X9 whole entry, looked up): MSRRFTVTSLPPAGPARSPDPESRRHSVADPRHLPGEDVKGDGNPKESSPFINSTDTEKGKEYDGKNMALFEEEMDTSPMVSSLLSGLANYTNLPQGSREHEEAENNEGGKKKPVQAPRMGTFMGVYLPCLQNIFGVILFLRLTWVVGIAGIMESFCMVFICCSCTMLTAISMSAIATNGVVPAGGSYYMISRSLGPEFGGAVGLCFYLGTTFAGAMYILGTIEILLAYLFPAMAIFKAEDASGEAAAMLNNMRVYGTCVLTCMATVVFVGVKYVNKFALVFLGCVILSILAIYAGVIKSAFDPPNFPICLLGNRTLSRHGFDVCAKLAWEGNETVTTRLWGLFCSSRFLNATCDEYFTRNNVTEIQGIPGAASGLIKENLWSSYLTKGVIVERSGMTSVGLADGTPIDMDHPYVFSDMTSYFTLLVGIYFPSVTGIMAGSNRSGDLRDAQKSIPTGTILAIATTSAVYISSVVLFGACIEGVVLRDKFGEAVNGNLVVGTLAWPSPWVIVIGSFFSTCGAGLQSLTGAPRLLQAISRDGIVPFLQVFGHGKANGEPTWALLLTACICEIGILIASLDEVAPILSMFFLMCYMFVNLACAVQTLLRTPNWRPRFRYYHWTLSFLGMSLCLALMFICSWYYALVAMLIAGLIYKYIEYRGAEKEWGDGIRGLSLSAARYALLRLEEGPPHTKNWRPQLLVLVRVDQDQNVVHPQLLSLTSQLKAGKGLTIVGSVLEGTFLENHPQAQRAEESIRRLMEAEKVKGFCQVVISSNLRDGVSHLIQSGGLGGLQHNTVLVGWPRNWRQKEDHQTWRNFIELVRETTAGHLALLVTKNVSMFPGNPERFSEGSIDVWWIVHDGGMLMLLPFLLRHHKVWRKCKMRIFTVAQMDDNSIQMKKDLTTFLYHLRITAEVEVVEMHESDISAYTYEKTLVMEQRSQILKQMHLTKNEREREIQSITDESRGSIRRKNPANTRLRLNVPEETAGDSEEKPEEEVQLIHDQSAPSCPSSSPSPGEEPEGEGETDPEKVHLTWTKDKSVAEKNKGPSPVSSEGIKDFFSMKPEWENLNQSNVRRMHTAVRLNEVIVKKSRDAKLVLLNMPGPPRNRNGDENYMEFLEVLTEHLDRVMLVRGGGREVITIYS
# KCNQ1 block: inhibitors of human KCNQ1 potassium channel; AID 2642; P51787; 310,000 tested, 1.3% active; B-score at 10 µM; CHO-K1 KCNQ1, FluxOR thallium flux fluorescence; hits give high values;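 active = compounds whose thallium flux B-score, printed positive for inhibition, exceeds three library SD while starting fluorescence stays within three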;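 also: channel opened by potassium depolarization with thallium stimulus after 20 min compound exposure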
# hERG protect: compounds protecting human hERG from proarrhythmic drug block; Q12809; CHO-hERG, FluxOR thallium flux, dofetilide IC70 present; activation (rescue from dofetilide block), less the hit threshold, % at 10 µM; 310,000 tested, 0.51% active; AID 1511;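 active = activation above the mean of controls blocked by dofetilide plus 5 SD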;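 also: thallium influx through hERG after potassium depolarization seen as dye fluorescence rise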
# KCNK9 inh: blocks the human KCNK9 two-pore domain potassium channel; Q9NPC2; HEK293 KCNK9, FluxOR thallium flux fluorescence; hits give low values; B-score at 10 µM; 310,000 tested, 1.2% active;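 active = ratio B-score over 3 SD below the library mean, with starting fluorescence within 5 SD of its mean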;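 also: negative B-score means less thallium flux so channel inhibition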
# KCNK3 inh: human KCNK3 channel inhibition, primary screen. AID 602410. CHO-KCNK3 thallium flux, FluxOR fluorescence; hits give low values. 340,000 tested, 0.84% active. B-score at 10 µM. O14649;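 active = B-score under library mean minus 4 SD, starting fluorescence ratio at most library mean plus 5 SD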;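 also: more negative B-score means stronger inhibition of thallium flux through KCNK3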
# KCNQ1 act: human KCNQ1 channel potentiation or activation; P51787; CHO-K1 KCNQ1, thallium flux FluxOR fluorescence; hits give high values; B-score at 10 µM; 310,000 tested, 0.35% active;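 active = fluorescence ratio B-score, a plate-corrected score, at least three library SD, with initial intensity B-score within 5 SD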
#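 Doses: Single concentration per compound, DMSO matched to controls | Test system: KCNQ1-transfected CHO-K1 cells | Timing: 90 min dye loading and 20 min compound exposure, both at room temperature | Measured by: Kinetic FluxOR thallium fluorescence, 10-s 1-Hz baseline, 110-s post-stimulus read | Medium: Assay buffer with matched DMSO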
# * = called active by the depositor; i = inactive; nt = no result shown.
SMILES,KCC2 mod,KCNQ1 block,hERG protect,KCNK9 inh,KCNK3 inh,KCNQ1 act
C=C(C)CNC(=S)N/N=C1\CCCCc2ccccc21,11*,i,-6,i,i,i
CCOC(=O)Cc1ccc(NC(=O)c2cccc([N+](=O)[O-])c2)cc1,-0.28,i,2,i,i,i
COc1cccc(N(C(=O)Cn2nnc(-c3ccc(C)o3)n2)C(C(=O)NC(C)(C)C)c2cccs2)c1 (centres undefined),0.6,i,6.4*,i,i,i
CCC[C@@H](O)c1cc2cc(OC)c(OC)cc2c(=O)o1,nt,nt,nt,nt,i,nt
CN(CC(=O)NCCc1ccccc1)CC(=O)Nc1cccc(F)c1,nt,nt,nt,nt,i,nt
CN(C)c1ccc2c(c1)OC(N)=C(C#N)C2c1cccc(F)c1 (centres undefined),-1.2,i,-21,-6.8*,-11*,i
Cc1sc(NC(=O)c2ccco2)c(C(c2cccnc2)N2CCN(c3ccc(F)cc3)CC2)c1C (centres undefined),-0.089,8*,-12,-6.6*,-12*,i
CCCCCc1ccc(-c2ccc(/C=C/C(=O)O)cc2)nc1,-1.5,i,-3,i,i,i
COc1ccc(NC(=O)C(=O)NNC(=O)COc2ccc(OC)cc2)cc1,nt,i,7.8*,i,i,i
COc1cc(/C=N/N=C(N)N)ccc1OCc1ccc(Cl)cc1,0.028,13*,-32,i,i,i
COc1ccc(C(C(=O)NC2CCCCC2)N(Cc2cccs2)C(=O)Cc2c[nH]c3ccccc23)cc1 (centres undefined),-0.42,i,-9,-7.3*,i,i
CN(C)CCCOC(=O)c1sc2ccccc2c1Cl,-1.1,i,-8,i,i,i
O=C(c1ccc(S(=O)(=O)Nc2ccc(F)cc2)cc1)N1CCN(C(=O)c2ccco2)CC1,nt,i,-5,i,i,i
Nc1nc(=S)[nH]c2c1C1(CCCC1)Cc1ccccc1-2,0.3,i,6.1*,i,i,i
O=C(c1ccccc1Br)N1CCC(c2nc3ccccc3s2)CC1,1.2,i,-22,i,i,i
O=C(O)c1ccc(CSc2nc(-c3ccc(Cl)cc3)cc(C(F)(F)F)n2)cc1,-1.2,i,-1,i,i,i
C=C1[C@H](C)CN[C@H]1CCO,nt,nt,nt,nt,i,nt
O=C(Nc1ccccc1N1CCN(c2ccc(F)cc2)CC1)C12CC3CC(CC(C3)C1)C2,-1.3,i,-9,-7*,i,i
O=C(N/C=C/c1ccccc1)c1ccccc1,nt,i,-9,i,i,i
CSC1=NSC2=NC(=O)/C(=C\c3cccs3)C(=N)N12,-0.16,i,-10,i,i,i
Cc1ccnc(NC(=S)NC(=O)c2cccs2)c1,26*,i,-4,i,i,i
O=C(O)C1CCCN1C(=O)C1CCN(S(=O)(=O)c2cccc(C(F)(F)F)c2)CC1 (centres undefined),nt,nt,nt,nt,i,nt
CN1CCS/C1=C/C=C1\SC(=S)N(CC(=O)O)C1=O,i,14*,-32,i,i,i
CC1(C)Cc2c(sc3c2c(=N)n(Cc2ccco2)c(=O)n3Cc2ccc(Cl)cc2)CO1,0.66,8*,-9,i,i,i
COc1ccccc1CNC(=O)COC(=O)c1c(C)nn(-c2ccccc2)c1Cl,nt,i,-13,i,i,i
SMILES,KCC2 mod,KCNQ1 block,hERG protect,KCNK9 inh,KCNK3 inh,KCNQ1 act
CC#CC[N+](C)(C)CCCCCCCCCCCC,1.3,6*,-23,i,i,i
CCOC(=O)c1cc(NC(=O)c2cccs2)ccc1N1CCOCC1,-0.073,i,4.7*,i,i,i
O=[N+]([O-])c1cc(Br)c(O)c(C=Nc2ccc(N3CCOCC3)cc2)c1,-2.1,11*,-14,i,i,i
Cc1nc(-c2cccc(NC(=O)c3ccc(Br)o3)c2)cs1,nt,i,-28,i,i,i
CNC(=S)N=Nc1c(O)[nH]c2ccc(C(C)C)cc12,6.6*,i,-13,i,i,i
Cc1nn(-c2ccccc2)c(C)c1C(=O)NNC(=O)C(F)(F)F,0.04,i,-8,i,i,i
CC1C/C(=N\NC(=O)c2cccnc2)CC(C)(C)C1 (centres undefined),0.35,i,-9,i,i,i
CC(CCc1ccccc1)NC(=O)CCNC(=O)c1ccccc1Cl (centres undefined),nt,nt,nt,nt,i,nt
COc1ccccc1N1CCN(C(=O)Nc2cccc(Cl)c2)CC1,-0.087,i,-12,i,i,i
O=C(Cc1c(Cl)cccc1Cl)N1CCN(S(=O)(=O)c2cccs2)CC1,nt,nt,nt,nt,i,nt
COc1ccc(C)cc1NC(=O)C1CCCN1S(=O)(=O)c1ccccc1F (centres undefined),nt,nt,nt,nt,i,nt
c1ccc(C(c2ccccc2)N2CCN(c3ccc4ccccc4n3)CC2)cc1,-0.053,i,-10,-7.8*,i,i
OC[C@H]1O[C@H](OC[C@H]2O[C@H](OC[C@H]3O[C@H](O[C@]4(CO)O[C@H](CO)[C@@H](O)[C@@H]4O)[C@H](O)[C@@H](O)[C@@H]3O)[C@H](O)[C@@H](O)[C@H]2O)[C@H](O)[C@@H](O)[C@H]1O,nt,i,-3,i,i,32*
Cc1nc(C(=O)N2CCc3c([nH]c4ccccc34)C2c2ccccn2)cs1 (centres undefined),-0.29,i,-5,i,i,i
O=C(Nc1cccc(Cl)c1N1CCCC1)c1cccc(-c2cc3ccccc3oc2=O)c1,0.031,i,-8,-7.1*,i,i
CC(=O)c1ccc(S(=O)(=O)N2CCN(C(=O)c3cccc(S(=O)(=O)N4CC(C)OC(C)C4)c3)CC2)cc1 (centres undefined),nt,nt,nt,nt,i,nt
CCOC(=O)c1ccc2c(c1)n(CC)c(/C=C/Nc1ccccc1)[n+]2CC,nt,13*,-25,i,i,i
CCOC(=O)C(=Cc1cc(=O)c(OC)co1)C(=O)OCC,0.87,i,-1,i,i,10*
CCOC(=O)Cc1csc(NC(=O)c2ccc(Br)s2)n1,0.28,i,-21,i,nt,i
O=C(NCC1CC1)c1onc(CSc2ccc(F)c(F)c2)c1C(=O)NCC1CC1,nt,i,-10,i,i,i
Oc1ccc2ccccc2c1/C=N/Nc1nnc(-c2ncc[nH]2)c2ccccc12,-0.55,8*,-9,i,i,i
CCOC(=O)c1cc2c(ccn2C)n1CC(=O)N(C)C,0.39,i,-11,i,i,i
CC(C)c1csc(CN2CCCC(CNC(=O)c3cccc4ccccc34)C2)n1 (centres undefined),nt,i,-10,i,i,i
Cc1ccc(/C=C/C2=NN(Cc3ccccc3Cl)C(=O)CC2)cc1,0.31,11*,-6,i,i,i
